Source: PubChem (several laboratories)
CSN deneddyl inh = inhibitors of CSN-mediated cullin deneddylation, primary screen, biochemical, fluorescence polarization, uHTS | inhibition, % at 12.5 µM | COP9 signalosome complex subunit 5 (Homo sapiens), Q92905 | Purified CSN, SCF-Nedd8-OG deneddylation | 0.38% of 360,000 active | AID 651999, 2013;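 active = pattern-corrected inhibition above about 35%, with an unprinted fluorescence ratio check between 0.5 and 1.5, limit read from the data, passing the limit was not always enough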
Target sequence (Q92905 whole entry, looked up, one chain of several): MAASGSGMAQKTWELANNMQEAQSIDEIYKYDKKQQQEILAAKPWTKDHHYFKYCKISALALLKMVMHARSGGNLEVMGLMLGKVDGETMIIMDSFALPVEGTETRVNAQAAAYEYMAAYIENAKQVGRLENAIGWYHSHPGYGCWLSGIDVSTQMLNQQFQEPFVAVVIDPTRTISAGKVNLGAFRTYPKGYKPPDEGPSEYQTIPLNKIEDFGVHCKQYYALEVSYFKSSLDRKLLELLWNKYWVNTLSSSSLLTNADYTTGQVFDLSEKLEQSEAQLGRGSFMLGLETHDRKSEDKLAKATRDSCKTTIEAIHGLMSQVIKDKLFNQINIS
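Test system: Human Csn5 produced in HEK293T cells | Compound: 12.5 µM single point | Times: 90 min, room temperature | Signal: Fluorescence polarization readout | Read-out basis: % inhibition of substrate cleavage by Csn5 | Controls: no-enzyme wells high, enzyme-with-substrate wells low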
HNF4A DNA FP = change in binding of human HNF4A to DNA, primary screen, biochemical, fluorescence polarization, FITC-DNA; AID 1224865, 2016; activity change, % at 10 µM; 1 h; 0.3% of 360,000 active; Hepatocyte nuclear factor 4-alpha (Homo sapiens), P41235; in the data active = activity change above about 30%, passing the limit was not always enough
NR1D1 modulator = modulators of Rev-erb alpha DNA binding, primary screen, biochemical, FITC-DNA, fluorescence polarization, uHTS. Nuclear receptor subfamily 1 group D member 1 (Homo sapiens), P20393. Rev-erbα–FITC-DNA binding, 90 min. AID 1259318, 2017. 0.79% of 370,000 active. activity, % at 10 µM;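 active = activity above about 14%, limit read from the data; passing the limit was not always enough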
TPT1 inhibitor = Candida albicans TPT1 enzyme inhibitors, primary screen, biochemical, fluorescence polarization | tRNA 2'-phosphotransferase TPT1 (Candida albicans SC5314) | recombinant caTPT1, FP RNA substrate dephosphorylation | inhibition, % at 5 µM | 0.81% of 300,000 active | AID 1962, 2009;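 active = inhibition above the mean of all tested compounds plus 3 SD, set per screening campaign, cut at about 24% in these data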
caTPT1 confirm = Candida albicans TPT1 inhibitors, confirmation, biochemical, fluorescence polarization, triplicate. shares compounds with TPT1 inhibitor. recombinant caTPT1, RNase T1 coupled. inhibition, % at 5 µM. 74% of 2,400 active. AID 2149, 2009;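 active = inhibition above the primary screen limit, the mean inhibition of all tested compounds plus 3 SD, cut at about 25% in these data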
RNase T1 inh = RNase T1 inhibitors, counter-screen for TPT1 inhibitor project, biochemical, fluorescence polarization; RNase T1 cleavage, 1536-well; 83% of 2,400 active; shares compounds with TPT1 inhibitor; AID 2153, 2009; inhibition, % at 5 µM;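 active = inhibition above the solvent-only control well mean plus 3 SD, limit set per screening run, cut at about 23% in these data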;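 also: inhibitors block cleavage so intact labeled substrate keeps polarization high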
Target sequence (P00651 whole entry, looked up): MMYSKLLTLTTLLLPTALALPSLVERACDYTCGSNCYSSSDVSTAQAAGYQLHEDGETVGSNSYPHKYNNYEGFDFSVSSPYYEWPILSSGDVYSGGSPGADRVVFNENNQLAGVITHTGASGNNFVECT
Hits are given with their value; n = inactive; x = no result given. An excerpt weighted towards active compounds, which were near 1.7% of everything screened.

SMILES	CSN deneddyl inh	HNF4A DNA FP	NR1D1 modulator	TPT1 inhibitor	caTPT1 confirm	RNase T1 inh
COC(=O)C1=C(C)N(Cc2ccc(C(F)(F)F)cc2)C(=NCc2ccccc2C(F)(F)F)NC1c1ccc(Cl)cc1 (centres undefined)	x	x	n	x	x	x
Cc1cc2ncc(C(N)=O)cn2n1	n	n	n	83	n	n
CCNC(=O)Nc1ccc2c(c1)C(=O)N(C)[C@H]1CC[C@@H](CC(=O)OC)O[C@H]1CO2	x	x	n	x	x	x
O=c1[nH]cnc2nn(C3OC(CO)C(O)C3O)nc12 (centres undefined)	x	x	n	x	x	x
CN1CCc2c(sc(NC(=O)c3ccc(S(=O)(=O)N4CCOCC4)cc3)c2C(N)=O)C1	n	48.0	x	90.0	100.6	110.7
N=c1oc2cc(O)ccc2cc1C(=O)Nc1ccccn1	x	x	x	29	n	n
O=C(Nc1cccc(F)c1)OCCN1CCCC12CCC(c1ccccc1)CC2 (centres undefined)	x	x	n	x	x	x
N=C1/C(=C/c2coc3ccccc3c2=O)C(=O)N=C2SC(c3ccco3)=NN12	n	n	x	59	88	97
CCOC(=O)c1c(NC(=O)c2cccc(N3C(=O)CCC3=O)c2)sc(C)c1C	n	n	n	n	x	x
Nc1c(C(=O)Nc2nc3ccccc3s2)sc2nc(-c3cccs3)ccc12	n	n	x	29.6	26.5	38.1
Cc1cc(C)cc(N=Cc2[nH]c3ccc(Br)c(Cl)c3c2O)c1	n	n	n	120.5	110.6	111.0
CCOC(=O)CCSc1nc(C)cc(C(F)(F)F)c1C#N	38	n	n	25	33	44
OCC(S)CS (centres undefined)	x	x	n	x	x	x
C/C(=N/NC(=O)c1ccncc1)c1cc2ccc(O)cc2oc1=O	n	n	n	59.5	n	n
NC(=O)NN=C1CCC(O)CC1CC(=O)O (centres undefined)	x	x	n	x	x	x
NC(=S)c1cc2cc(Br)ccc2oc1=O	n	n	n	n	x	x
O=C(NCCNC(=O)c1ccco1)c1ccc(F)cc1	n	n	n	n	x	x
N#CC1=C(N)SC(N)=C(C#N)C1Cc1ccccc1	n	n	n	63.2	49.8	59.5
CCCN1C(=O)/C(=C\C=C2/Sc3ccccc3N2CCO)SC1=S	n	n	n	64	42	54
Cc1cccc(OCC(=O)Nc2ccccc2N2CCCC2)c1C	n	n	n	n	x	x
N=C1/C(=C\c2coc3ccc(O)cc3c2=O)C(=O)N=C2SC=CN12	n	n	n	65	67	76
CCNC(=O)C1(C)CCCN1Cc1ccccc1Cl (centres undefined)	n	n	n	x	x	x
CCCCC(=O)O[C@]1(C(=O)CO)[C@@H](C)CC2C3CCC4=CC(=O)C=C[C@]4(C)[C@@]3(F)C(O)C[C@@]21C (some centres undefined)	x	x	n	x	x	x
Nc1c(Cl)cc2c(c1Oc1ccccc1)C(=O)c1ccccc1C2=O	n	n	n	25.1	30.4	40.9
Fc1cccc(Cn2ccc3ccc(-c4ccc5ccn(Cc6cccc(F)c6)c5c4)cc32)c1	x	x	n	x	x	x
SMILES	CSN deneddyl inh	HNF4A DNA FP	NR1D1 modulator	TPT1 inhibitor	caTPT1 confirm	RNase T1 inh
O=C1/C(=C\c2ccco2)SC(=S)N1C1CCCCC1	x	x	x	n	x	x
C/C(=N/NC(N)=S)c1cc2ccc(O)cc2oc1=O	n	n	n	24.7	90.3	96.8
COCCCNC(=O)CSc1nnc(-c2ccncc2)n1-c1ccc(OC)cc1	x	x	n	x	x	x
COc1ccc(CCN2Cc3c(N)cccc3C2=O)cc1OC	n	n	n	n	x	x
COc1ccc(N=NC2=C(O)CC(C)(C)CC2=O)c(OC)c1	n	51	x	60	61	75
CCN(C(=O)C1CCN(c2ncccn2)CC1)c1ccccc1	x	x	n	x	x	x
CCN(CC)c1ccc(/C=N\NC(N)=O)cc1	n	n	n	n	x	x
CCCCn1c(-c2csc(CC)c2)n[nH]c1=S	n	n	n	n	x	x
CNC(=O)c1c(NC(=O)c2ccc(S(=O)(=O)N3CCCCC3)cc2)sc2c1CCN(C(C)C)C2	n	n	n	28.7	30.4	39.3
O=C(Nc1cccc2nsnc12)c1ccc(-c2cccc(Cl)c2)o1	n	n	n	31	30	38
Cc1cccc(C)c1N/C=C/c1onc(C)c1[N+](=O)[O-]	n	n	n	n	x	x
C=CCN1C(=O)S/C(=C\c2ccc(N3CCOCC3)cc2C)C1=O	n	n	n	66	54	66
CCN1C(=O)C(CC(=O)Nc2ccc(C)cc2C)Nc2cc(S(=O)(=O)N(C)C)ccc21 (centres undefined)	n	n	n	n	x	x
Cc1cc(/C=C2/C(=N)N3C(c4ccccc4)=CSC3=NC2=O)c(C)n1-c1ccccc1	n	n	n	24	n	27
O=[N+]([O-])c1ccc(N2CCCCC2)cc1N1CCOCC1	n	n	n	25	n	n
C=CCN1C(=O)S/C(=C/c2ccc(Sc3nc4ccccc4[nH]3)o2)C1=O	n	n	n	n	x	x
C=CC(C)N1C(=O)S/C(=C\c2ccc(N3CCOCC3)cc2C)C1=O (centres undefined)	n	n	n	32	57	64
CC(C)N1CCc2c(sc(NC(=O)c3ccc(C(=O)c4ccccc4)cc3)c2C(N)=O)C1	n	n	n	35	31	48
COc1cccc(C2c3c(ncn(-c4ccccc4)c3=N)Oc3ccc4ccccc4c32)c1OC (centres undefined)	x	x	n	x	x	x
CCNc1ccccc(C(=O)/C=C/c2ccc3c(c2)OCO3)c1=O	n	n	n	26	n	n
CC(=O)Nc1ccc(S(=O)(=O)Nc2nc3ccccc3nc2Nc2ccc(O)c(C(=O)O)c2)cc1	n	n	n	43.4	24.1	32.8
COc1cc(CC(=O)Nc2sccc2C(N)=O)cc(OC)c1OC	n	34	n	76	n	25
Cc1ccc(CN2C(=O)CSCC2(C)C(=O)Nc2c(C)cccc2C)cc1 (centres undefined)	n	n	n	x	x	x
O=C(N/N=C/c1ccc(F)cc1)c1ccccc1	n	n	n	n	x	x
CN(C)CCNC(=O)/C(=C/c1ccc(-c2ccc(Cl)cc2)o1)NC(=O)c1ccccc1	n	n	n	41	n	n
O=C(C=Cc1ccccc1)c1cc(Br)ccc1O	n	n	n	x	x	x
CCC(=O)OCCCN1CCC2(CCCCC2)C1=O	x	x	n	x	x	x
